Like-named read-outs stand apart in the source and are kept apart here. The star is where a group is joined. acrylodan = 6-acryloyl-2-dimethylaminonaphthalene, CN(C)c1ccc2cc(C(=O)CC*)ccc2c1
Columns and labels:
[1] = extrapolated from peptide binding, [lipid]eff > 10^−2 M
ErbB1 [2] = conditions: cardiac fibroblasts; ref Murasawa et al., 1998; cited from earlier work
ErbB1 [3] = assay: EGF-mediated ErbB1 autophosphorylation in Cos1 cells; format: cell-based
ErbB1 [4] = conditions: ref Li et al., 2004a; cited from earlier work
ErbB1 [5] = conditions: ref Li et al., 2004a, cited from earlier work; for steady-state ErbB1 autophosphorylation: times >20 min; for initial peak of ErbB1 autophosphorylation: two other cell types
[6] = effect of added agents on binding of ErbB1; conditions: 2 μM sphingosine; PC/PS vesicles
ErbB1 [7] = conditions: A431 cells, 5 min after EGF; ref Friedman et al., 1989; cited from earlier work
calmodulin (Ca/CaM) = calmodulin (Ca/CaM) (Homo sapiens, UniProt P0DP23); assay: Ca/CaM binding by competition with PC/PS vesicles; design: species or system bovine brain and human brain; conditions: 2:1 PC/PS LUVs, 100 mM KCl, 1 mM MOPS, pH 7.0, 100 μM EGTA + 120 μM Ca2+; trace peptide ~5 nM; centrifugation; fit of Eq. 2
Summary of the method: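 Trace (~5 nM) [3H]NEM-labelled test peptide mixed with 100-nm sucrose-loaded 2:1 PC/PS LUVs (total lipid 2 × 10−5 M; repeats with 3:1 PC/PS) and varied bovine or human brain CaM. Spun 100,000 g for 1 h. Percent bound from supernatant/pellet counts; KCaM from a competition equation (Eq. 2) fit.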

[8] = format: binding; conditions: for rate of removal from vesicles by Ca/CaM: 2 μM Ca/CaM
Summary of the method: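 Stopped-flow fluorescence mixing of two solutions. The second holds 0.5–7 μM CaM with 50 μM CaCl2. Both contain 100 mM KCl and 1 mM MOPS, pH 7.0. Time constants τ come from exponential fluorescence rise; the transfer rate constant is the slope of 1/τ against [CaM].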

[9] = biological target: ErbB1(645–660) peptide with a phosphorylated Thr654 (human (from the printed accession P00533)); assay: centrifugation of vesicles
ErbB1 [10] = conditions: membranes and solubilized form; ref Davis et al., 1988; cited from earlier work
A431 cells = conditions: ref Hughes et al., 1991, cited from earlier work; for intracellular [Ca2+]: EGF
hepatocytes = conditions: EGF, in the next 2–3 min, ref Nojiri and Hoek, 2000; cited from earlier work

645–660 region of ErbB1: tethered 645–660 region of ErbB1 (RRRHIVRKRTLRRLLQ; UniProt P00533 669-684, looked up, fragment)
ratio of bound/free = K[lipid]eff [1]: > 100 | time bound to the plasma membrane (tethered region) [1]: > 99%

CC(=O)OCOC(=O)CN(CC(=O)OCOC(C)=O)c1ccccc1OCCOc1ccccc1N(CC(=O)OCOC(C)=O)CC(=O)OCOC(C)=O [BAPTA-AM]
angiotensin II–stimulated ErbB1 transactivation (ErbB1 [2]): inhibit

NCCCCCCNS(=O)(=O)c1cccc2c(Cl)cccc12 [W-7]
angiotensin II–stimulated ErbB1 transactivation (ErbB1 [2]): inhibit | ErbB1 receptor levels (ErbB1 [3]; 20–50 μM W-7, anti-ErbB1 reprobe): did not affect receptor levels | inhibition of EGF-mediated ErbB1 tyrosine phosphorylation (ErbB1 [3]; 20–50 μM for 30 min, then 100 ng/ml EGF 10 min, Western blot 4G10): dose-dependent inhibition | tyrosine kinase activity of purified ErbB1 (ErbB1 [4]): do not inhibit | steady-state ErbB1 autophosphorylation (ErbB1 [5]): not the steady-state value | initial peak of ErbB1 autophosphorylation (ErbB1 [5]): inhibit the initial peak

NCCCCNS(=O)(=O)c1ccc2ccccc2c1 [W-12]
tyrosine kinase activity of purified ErbB1 (ErbB1 [4]): do not inhibit | steady-state ErbB1 autophosphorylation (ErbB1 [5]): not the steady-state value | initial peak of ErbB1 autophosphorylation (ErbB1 [5]): inhibit the initial peak

NCCCCNS(=O)(=O)c1ccc2c(Cl)cccc2c1 [W-13]
tyrosine kinase activity of purified ErbB1 (ErbB1 [4]): do not inhibit | steady-state ErbB1 autophosphorylation (ErbB1 [5]): not the steady-state value | initial peak of ErbB1 autophosphorylation (ErbB1 [5]): inhibit the initial peak

CCCCCCCCCCCCC/C=C/[C@@H](O)[C@@H](N)CO [sphingosine]
ErbB1(645–660) peptide desorbed from vesicles [6]: 75%

C/C=C(/C)C(=O)O[C@H]1C(C)=C2[C@H]([C@@H]1OC(=O)CCCCCCC)[C@@](C)(OC(C)=O)C[C@H](OC(=O)CCC)[C@@]1(O)[C@H]2OC(=O)[C@@]1(C)O [thapsigargin]
receptor autophosphorylation (ErbB1 [7]): inhibit receptor autophosphorylation

ErbB2(676–692): peptide corresponding to the juxtamembrane region of ErbB2 (Ac-CKRRQQKIRKYTMRRLLQ-NH2; not fully specified (residue 1))
Ca/CaM Association Constant (KCaM) (calmodulin (Ca/CaM)): 6e+07 M⁻¹

ErbB3(667–683): peptide corresponding to the juxtamembrane region of ErbB3 (Ac-CRGRRIQNKRAMRRYLER-NH2; not fully specified (residue 1))
Ca/CaM Association Constant (KCaM) (calmodulin (Ca/CaM)): 3e+06 M⁻¹

ErbB4(676–692): peptide corresponding to the juxtamembrane region of ErbB4 (Ac-CRRKSIKKKRALRRFLET-NH2; not fully specified (residue 1))
Ca/CaM Association Constant (KCaM) (calmodulin (Ca/CaM)): 2e+07 M⁻¹

acrylodan-labeled ErbB1(645–660): ErbB1(645–660) labeled with acrylodan (Ac-C(acrylodan)RRRHIVRKRTLRRLLQ-NH2; SMILES CC[C@H](C)[C@H](NC(=O)[C@H](Cc1c[nH]cn1)NC(=O)[C@H](CCCNC(=N)N)NC(=O)[C@H](CCCNC(=N)N)NC(=O)[C@H](CCCNC(=N)N)NC(=O)[C@H](CSCCC(=O)c1ccc2cc(N(C)C)ccc2c1)NC(C)=O)C(=O)N[C@H](C(=O)N[C@@H](CCCNC(=N)N)C(=O)N[C@@H](CCCCN)C(=O)N[C@@H](CCCNC(=N)N)C(=O)N[C@H](C(=O)N[C@@H](CC(C)C)C(=O)N[C@@H](CCCNC(=N)N)C(=O)N[C@@H](CCCNC(=N)N)C(=O)N[C@@H](CC(C)C)C(=O)N[C@@H](CC(C)C)C(=O)N[C@@H](CCC(N)=O)C(N)=O)[C@@H](C)O)C(C)C)
rate of removal from vesicles by Ca/CaM ([8]; 10% PS): 100 s⁻¹ | rate of removal from vesicles by Ca/CaM ([8]; 15% PS): 10 s⁻¹ | transfer rate constant (slope of 1/τ vs. [CaM]) ([8]; 85:15 PC/PS vesicles (15% PS)): 5e+06 M⁻¹ s⁻¹ | lifetime of peptide on vesicles ([8]; 85:15 PC/PS vesicles, without Ca/CaM): ~0.3 s

calcium/calmodulin (from UniProt P0DP23 1-149) (natural protein)
fold reduction of KCaM against the unphosphorylated peptide [9]: 20 fold

epidermal growth factor [EGF]
ErbB1 activation (ErbB1 [10]): can activate ErbB1 both in membranes and in solubilized form | increase of intracellular [Ca2+] (A431 cells; 30 nM EGF, ∼5 min): about fivefold | intracellular [Ca2+] (A431 cells; 5 min): 600 nM | intracellular [Ca2+] (A431 cells; by 15 min): 150 nM | intracellular [Ca2+] (hepatocytes): 150 nM

— PMC2266615 (The Journal of General Physiology, 2005)
